Measured values as given in ChEMBL document CHEMBL1130208, “(1 alpha, 2 beta, 3 beta, 4 alpha)-1,2-bis[N-propyl-N-(4-phenoxybenzyl) amino]carbonyl]cyclobutane-3,4-dicarboxylic acid (A-87049): a novel potent squalene synthase inhibitor” (J Med Chem, 1997).

Key:
Monkey [1] = assay: In vivo percent change of HDL cholesterol in monkeys at 20 mg/kg/day for 5 days dose; format: functional, Cercopithecidae
Procedure, shortened: (§1)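 Cynomolgus monkeys (n = 4) were given 20 mg/kg po daily for 5 days, and controls received vehicle with 0.2% methocel. Animals were fasted overnight before the last dose and bled from the femoral vein 2 h after dosing on day 5, before feeding. Plasma lipids are expressed as % change from pretreatment, with one-sample t-tests.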

Monkey [2] = assay: In vivo percent change of LDL cholesterol in monkeys at 20 mg/kg/day for 5 days dose; format: functional, Cercopithecidae; procedure, shortened: as §1
Monkey [3] = assay: In vivo percent change of total cholesterol in monkeys at 20 mg/kg/day for 5 days dose c; format: functional, Cercopithecidae; procedure, shortened: as §1
Squalene synthase = molecular target: T1, Squalene synthase (Rattus norvegicus, UniProt Q02769); assay: In vitro inhibitory activity against Squalene Synthase
T1 sequence (Q02769 whole entry): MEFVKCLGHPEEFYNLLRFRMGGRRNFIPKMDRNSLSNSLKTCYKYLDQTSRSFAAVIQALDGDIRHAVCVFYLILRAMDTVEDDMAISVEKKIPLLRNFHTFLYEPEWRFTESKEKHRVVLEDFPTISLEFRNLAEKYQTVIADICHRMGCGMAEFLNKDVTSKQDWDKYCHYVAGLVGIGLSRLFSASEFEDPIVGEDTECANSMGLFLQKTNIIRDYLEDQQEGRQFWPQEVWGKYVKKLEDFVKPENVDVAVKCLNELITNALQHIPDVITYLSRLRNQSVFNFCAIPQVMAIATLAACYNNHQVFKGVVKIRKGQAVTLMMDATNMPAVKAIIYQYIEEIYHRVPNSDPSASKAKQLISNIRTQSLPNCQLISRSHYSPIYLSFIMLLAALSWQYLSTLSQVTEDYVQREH
Procedure, shortened: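 Squalene synthase inhibition measured in a rat liver microsomal enzyme assay.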

Monkey [4] = assay: In vivo percent change of total cholesterol in monkeys at 20 mg/kg/day for 5 days dose; format: functional, Cercopithecidae; procedure, shortened: as §1

SMILES	IC50 (Squalene synthase) [µM]	Change (Monkey [1]) [%]	Change (Monkey [2]) [%]	Change (Monkey [3]) [%]	Change (Monkey [4]) [%]
CCCN(Cc1ccc(Oc2ccccc2)cc1)C(=O)[C@@H]1[C@H](C(=O)O)[C@@H](C(=O)O)[C@H]1C(=O)N(CCC)Cc1ccc(Oc2ccccc2)cc1		-4	-36	-12	
CC[C@H](C)C(=O)O[C@H]1C[C@@H](C)C=C2C=C[C@H](C)[C@H](CC[C@@H]3C[C@@H](O)CC(=O)O3)[C@H]21 [LOVASTATIN]		-12	-21		-19

Second part, led by results:

IC50 (Squalene synthase) [µM]	SMILES	Change (Monkey [1]) [%]	Change (Monkey [2]) [%]	Change (Monkey [3]) [%]	Change (Monkey [4]) [%]
10	CN(Cc1ccc(OCc2ccccc2)cc1)C(=O)[C@@H]1[C@H](C(=O)O)[C@@H](C(=O)O)[C@H]1C(=O)N(C)Cc1ccc(OCc2ccccc2)cc1				
0.14	CC(C)N(Cc1ccc(Oc2ccccc2)cc1)C(=O)[C@@H]1[C@H](C(=O)O)[C@@H](C(=O)O)[C@H]1C(=O)N(Cc1ccc(Oc2ccccc2)cc1)C(C)C				
8	CN(Cc1cccc(Oc2ccccc2)c1)C(=O)[C@@H]1[C@H](C(=O)O)[C@@H](C(=O)O)[C@H]1C(=O)N(C)Cc1cccc(Oc2ccccc2)c1				
